Measurements: ChEMBL document CHEMBL1130118, “A novel radioiodination reagent for protein radiopharmaceuticals with L-lysine as a plasma-stable metabolizable linkage to liberate m-iodohippuric acid after lysosomal proteolysis” (J Med Chem, 1997)
Several values for one entry are separate records, joined by “and”; a condition that tells them apart may be missing. Identical values can stand only once.

Legend:
Assay type in all cases: ADME, organism-based
[1] = Cumulative radioactivity exerted by [131 I ]L-HML-NGA in the feces at 24 hour postinjection of [131 I ]L-HML-NGA and [125 I ]MIH-NGA.; details: in vivo
How it was run: (§1)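 Mice received one i.v. co-injection of the dual-isotope NGA mixture, 9 µg of each radioiodinated protein, and were housed in metabolic cages for 24 h. Cumulative urine and feces were collected and counted. Values are % injected dose, mean (SD) of five animals, with a Student's paired t-test between the two co-administered conjugates.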

Homo sapiens [2] = species on record: Homo sapiens; experiment: The percent protein-bound radioactivity in NGAfractions following incubation of radioiodinated [131 I ]L-HML-NGA in human serum after 6 hours; details: in vivo
How it was run: (§2)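 Conjugates were diluted to 0.5 mg/mL in 0.1 M PBS pH 6.0, and 20 µL was added to 230 µL of freshly prepared human serum. Samples were incubated at 37 °C and taken at 1, 3, 6 or 24 h. Protein-bound fraction (Rf 0) was separated from small metabolites (Rf 0.6-0.9) by paper chromatography in methanol-water 4:1. Protein-bound radioactivity was divided by the initial radiochemical purity. Values are mean (SD).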

Mus musculus [3] = experiment: The biodistribution time for [131 I ]L-HML-NGA radioactivity after concomitant administration of [131 I ]L-HML-NGA and [125 I ]D-HML-NGA in mice. It is expressed as percent injected dose per stomach.; details: in vivo
How it was run: (§3)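 Six-week-old male ddY mice were given one i.v. co-injection of a 131I/125I-labelled NGA pair, each diluted to 90 µg/mL protein in 0.1 M PBS pH 6.0 and mixed 1:1, giving 9 µg of each radioiodinated NGA per mouse. Groups of five were killed at 5, 15, 30 min, 1 h and 3 h. Organs were weighed and counted in a well counter. Values are % ID per organ, blood as % ID/g, mean (SD).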

Mus musculus [4] = experiment: The biodistribution time for [131 I ]L-HML-NGA radioactivity after concomitant administration of [131 I ]L-HML-NGA and [125 I ]MPH-NGA in mice. It is expressed as percent injected dose per stomach.; details: in vivo; how it was run: as §3
Mus musculus [5] = experiment: The biodistribution time for [131 I ]L-HML-NGA radioactivity after concomitant administration of [[131 I ]L-HML-NGA and [125 I ]D-HML-NGA in mice. It is expressed as percent injected dose per kidney.; details: in vivo; how it was run: as §3
Homo sapiens [6] = species on record: Homo sapiens; experiment: The percent protein-bound radioactivity in NGAfractions following incubation of radioiodinated [131 I ]L-HML-NGA in human serum after 24 hours; how it was run: as §2
Mus musculus [7] = experiment: The biodistribution time for [131 I ]L-HML-NGA radioactivity after concomitant administration of [[131 I ]L-HML-NGA and [125 I ]L-HML-IT-NGA in mice. It is expressed as percent injected dose per kidney.; details: in vivo; how it was run: as §3
Homo sapiens [8] = species on record: Homo sapiens; experiment: The percent protein-bound radioactivity in NGAfractions following incubation of radioiodinated [131 I ]L-HML-NGA in human serum after 3 hours; details: in vivo; how it was run: as §2
Mus musculus [9] = experiment: The biodistribution time for [131 I ]L-HML-NGA radioactivity after concomitant administration of [131 I ]L-HML-NGA and [125 I ]L-HML-IT-NGA in mice. It is expressed as percent injected dose per gram of blood tissue.; details: in vivo; how it was run: as §3
[10] = Cumulative radioactivity exerted by [131 I ]L-HML-NGA in the feces at 24 hour postinjection of [131 I ]L-HML-NGA and [125 I ]D-HML-NGA.; details: in vivo; how it was run: as §1
Mus musculus [11] = experiment: Biodistribution time for compound radioactivity after concomitant administration of compound and [125 I ]MIH-NGA in mice was expressed as % injected dose per liver after 15 min; details: in vivo, 0.25 h; how it was run: as §3
[12] = Cumulative radioactivity exerted by [131 I ]L-HML-NGA in the urine at 24 hour postinjection of [131 I ]L-HML-NGA and [125 I ]MIH-NGA.; details: in vivo; how it was run: as §1
Mus musculus [13] = experiment: The biodistribution time for [131 I ]L-HML-NGA radioactivity after concomitant administration of [131 I ]L-HML-NGA and [125 I ]MIH-NGA in mice. It is expressed as percent injected dose per intestine.; details: in vivo; how it was run: as §3
[14] = Cumulative radioactivity exerted by [131 I ]L-HML-NGA in the urine at 24 hour postinjection of [131 I ]L-HML-NGA and [125 I ]MPH-NGA.; details: in vivo; how it was run: as §1

Compound: N[C@@H](CS)C(=O)SC1CC(=O)N(CCCC[C@H](NC(=O)CNC(=O)c2cccc([131I])c2)C(=O)O)C1=O (some centres undefined)
- Radioactivity [1]: 5.87%
- Radioactivity (Homo sapiens [2]): 98.39%
- Radioactivity (Mus musculus [3]): 0.2% and 0.5% and 0.88% and 0.78% and 0.69%
- Radioactivity (Mus musculus [4]): 0.26% and 0.57% and 0.3% and 0.29% and 0.33%
- Radioactivity (Mus musculus [5]): 1.07% and 4.49% and 1.55% and 0.61% and 0.27%
- Radioactivity (Homo sapiens [6]): 97.23%
- Radioactivity (Mus musculus [7]): 0.28% and 4.91% and 4.92% and 0.96% and 0.21%
- Radioactivity (Homo sapiens [8]): 99.07%
- Radioactivity (Mus musculus [9]): 1.13% and 1.72% and 0.8% and 0.48%
- Radioactivity [10]: 4.4%
- Radioactivity (Mus musculus [11]): 54.33%
- Radioactivity [12]: 87.32%
- Radioactivity (Mus musculus [13]): 0.78% and 3.57% and 5.41% and 6.15% and 4.54%
- Radioactivity [14]: 84.45%
